ChEMBL document CHEMBL2157972, “Selenophene-containing inhibitors of type IIA bacterial topoisomerases” (J Med Chem, 2011)
Converted amounts (≈) assume the structure as drawn.

Assays:
Staphylococcus aureus [1] = assay: Antibacterial activity against methicillin-sensitive Staphylococcus aureus ATCC 29213; type: functional
Outline: (§1)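 Read-out is the minimum inhibitory concentration (MIC), reported in μg/mL, from standard antimicrobial susceptibility testing.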

Staphylococcus aureus [2] = assay: Antibacterial activity against methicillin-resistant Staphylococcus aureus ATCC 700699; type: functional; outline: as §1
[3] = Cytotoxicity against human Hep2 cell line after 72 hrs; type: cell-based; settings: HEp-2 cells
Outline: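 Human laryngeal epidermoid carcinoma Hep2 cells were exposed for 72 h.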

DNA gyrase = DNA gyrase (Staphylococcus aureus, UniProt P0A0K8+P20831); assay: Inhibition of Staphylococcus aureus DNA gyrase by supercoiling assay; type: protein-complex assay
[4] = Cytotoxicity against […] CHO cell line after 72 hrs; type: cell-based, Cricetulus griseus; settings: chinese hamster, CHO cells
Staphylococcus aureus [5] = assay: Antibacterial activity against fluoroquinolone resistant Staphylococcus aureus 1-FQR2M BK2384 expressing GyrA Ser84Leu mutant and GrlA Ser80Phe mutant; type: functional; outline: as §1
Staphylococcus aureus [6] = assay: Antibacterial activity against fluoroquinolone resistant Staphylococcus aureus 2-FQR2M NY2746 expressing GyrA Ser84Leu mutant and GrlA Ser80Phe mutant; type: functional; outline: as §1
Staphylococcus aureus [7] = assay: Antibacterial activity against fluoroquinolone resistant Staphylococcus aureus 5-FQR4M BSA678 expressing GyrA Ser84Leu and Ser85Pro mutant and GrlA Ser80Phe and Glu84Lys mutant; type: functional; outline: as §1
[8] = Cytotoxicity against human HeLa cell line after 72 hrs; type: cell-based; settings: HeLa cells
[9] = Cytotoxicity against human HepG2 cell line after 72 hrs; type: cell-based; settings: HepG2 cells
Staphylococcus aureus [10] = assay: Antibacterial activity against fluoroquinolone resistant Staphylococcus aureus 3-FQR3M ATCC 700699 expressing GyrA Ser84Leu mutant and Glu409Lys mutant and GrlA Ser80Phe mutant; type: functional; outline: as §1
[11] = Inhibition of Staphylococcus aureus topoisomerase 4 by decatenation assay
Outline: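 Enzyme activity was measured by topoisomerase IV decatenation using S. aureus enzyme. Inhibition is reported as a concentration in μM.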

Staphylococcus aureus [12] = assay: Antibacterial activity against fluoroquinolone resistant Staphylococcus aureus 4-FQR3M BSA643 expressing GyrA Ser84Leu mutant and GrlA Ser80Tyr and Glu84Gly mutant; type: functional; outline: as §1
hERG (KCNH2) = hERG (KCNH2) (Homo sapiens, UniProt Q12809); assay: Inhibition of human ERG expressed in mammalian cells at 10 uM by patch clamp method; type: cell-based; settings: mammalian cells that express hERG

Structure (SMILES)	MIC (Staphylococcus aureus [1]) [µg/mL]	MIC (Staphylococcus aureus [2]) [µg/mL]	CC50 at 72 h [3] [µM]	IC50 (DNA gyrase) [µM]	CC50 at 72 h [4] [µM]	MIC (Staphylococcus aureus [5]) [µg/mL]	MIC (Staphylococcus aureus [6]) [µg/mL]	MIC (Staphylococcus aureus [7]) [µg/mL]	CC50 at 72 h [8] [µM]	CC50 at 72 h [9] [µM]	MIC (Staphylococcus aureus [10]) [µg/mL]	IC50 [11] [µM]	MIC (Staphylococcus aureus [12]) [µg/mL]	inhibition at 10 µM (hERG (KCNH2)) [%]
COc1ccc2nccc([C@H](O)CC[C@@H]3CCN(CCSc4sccc4P(=O)(OC(C)C)OC(C)C)C[C@@H]3C(=O)O)c2c1 (mixture of isomers)	> 64	> 64	34											
COc1ccc2nccc([C@@H](O)CC[C@@H]3CCN(CCSc4ccc(C(F)F)[se]4)C[C@@H]3C(=O)O)c2c1 (mixture of isomers)	32	16	39	21.2										
COc1ccc2nccc([C@@H](O)CC[C@@H]3CCN(CCSc4ccc[se]4)C[C@@H]3C(=O)O)c2c1 (mixture of isomers)	0.25	0.25	> 100	0.4	> 100	0.25	0.5	1	> 100	> 100	0.25	64	0.5	
COC(=O)[C@H]1CN(CCC(=O)N2CCCCC2)CC[C@H]1CCC(=O)c1ccnc2ccc(OC)cc12		> 32												
COc1ccc2nccc([C@H](O)CC[C@@H]3CCN(CCSc4cccs4)C[C@@H]3C(=O)O)c2c1 (mixture of isomers)	1	0.5	> 100	3.3	> 100	1	1	4	> 100	> 100	0.5	23	1	
COC(=O)[C@H]1CN(CCSc2cccs2)CC[C@H]1CCC(=O)c1ccnc2ccc(OC)cc12		> 32												
COC(=O)[C@H]1CN(CCS(=O)(=O)c2ccc[se]2)CC[C@H]1CCC(=O)c1ccnc2ccc(OC)cc12		> 32												
COc1ccc2nccc([C@H](O)CC[C@@H]3CCN(CCSc4sccc4P(=O)(O)O)C[C@@H]3C(=O)O)c2c1 (mixture of isomers)	> 64	> 64	> 100	> 100										
O=C(O)c1cn(C2CC2)c2cc(N3CCNCC3)c(F)cc2c1=O [CIPROFLOXACIN]	0.25 (≈ 0.754 µM)	64 (≈ 193 µM)	> 100			64 (≈ 193 µM)	256 (≈ 773 µM)	128 (≈ 386 µM)			64 (≈ 193 µM)	3	256 (≈ 773 µM)	
COc1ccc2nccc([C@H](O)CC[C@@H]3CCN(CCS(=O)(=O)c4ccc[se]4)C[C@@H]3C(=O)O)c2c1 (mixture of isomers)	> 64	> 64	> 100											
COC(=O)[C@H]1CN(CCSc2ccc(C#N)[se]2)CC[C@H]1CCC(=O)c1ccnc2ccc(OC)cc12		> 32												
CO/N=C1\CN(c2nc3c(cc2F)c(=O)c(C(=O)O)cn3C2CC2)CC1CN (configuration not stated) [GEMIFLOXACIN]	0.03 (≈ 0.077 µM)	4 (≈ 10.3 µM)				1 (≈ 2.57 µM)	32 (≈ 82.2 µM)	64 (≈ 164 µM)			4 (≈ 10.3 µM)	0.4	32 (≈ 82.2 µM)	
COc1ccc2nccc([C@@H](O)CC[C@@H]3CCN(CCSc4sccc4P(=O)(O)O)C[C@@H]3C(=O)O)c2c1 (mixture of isomers)	> 64	> 64	> 94											
COc1ccc2nccc([C@H](O)CC[C@@H]3CCN(CCSc4ccco4)C[C@@H]3C(=O)O)c2c1 (mixture of isomers)	4	4	> 100	10.2	> 100	8	8	32	> 100	> 100	4	> 100	16	14
COc1ccc2nccc([C@@H](O)CC[C@@H]3CCN(CCSc4ccc(C#N)[se]4)C[C@@H]3C(=O)O)c2c1 (mixture of isomers)	32	32	48	36.6										
